Key:
[1] = Stability of the compound in rat plasma assessed as drug recovery; format: ADME, cell-free
[2] = Stability of the compound in water-methanol mixture (1:1) assessed as drug recovery; format: physicochemical; settings: buffer
[3] = AUC(0 to 24 hrs) in Sprague-Dawley rat plasma at 5.73 mg/kg, po administered as LKT formulation measured for 24 hrs by UPLC-MS/MS analysis; format: ADME, organism-based; set-up: route oral, time 24 hrs, dose 5.73 mg/kg
[4] = Tmax in Sprague-Dawley rat plasma at 9.6 mg/kg, po administered as OPMS liquid formulation measured for 24 hrs by UPLC-MS/MS analysis; format: ADME, organism-based
Outline: (§1)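 Jugular-cannulated male SD rats (225 ± 25 g, n = 4) were fasted 12–16 h and given one oral gavage of LKT (366 mg/kg) or OPMS liquid (0.8 mL/kg) in water at 4 mL/kg, with dosing normalized to MTG human equivalent dose. Plasma was sampled from predose to 24 h and measured by UPLC–MS/MS (LLOQ 1 ng/mL). Cmax and Tmax were read from the observed data; Cmax/dose was also reported. Mean ± SEM.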

[5] = Cmax in Sprague-Dawley rat plasma at 9.6 mg/kg, po administered as OPMS liquid formulation measured for 24 hrs by UPLC-MS/MS analysis; format: ADME, organism-based; set-up: route oral, dose 9.6 mg/kg, time 24 hrs; outline: as §1
[6] = AUC(0 to 24 hrs) in Sprague-Dawley rat plasma at 9.6 mg/kg, po administered as OPMS liquid formulation measured for 24 hrs by UPLC-MS/MS analysis; format: ADME, organism-based; set-up: route oral, time 24 hrs, dose 9.6 mg/kg
[7] = Dose normalized AUC(0 to 24 hrs) in Sprague-Dawley rat plasma at 9.6 mg/kg, po administered as OPMS liquid formulation measured for 24 hrs by UPLC-MS/MS analysis; format: ADME, organism-based; settings: in vivo
[8] = Dose normalized Cmax in Sprague-Dawley rat plasma at 9.6 mg/kg, po administered as OPMS liquid formulation measured for 24 hrs by UPLC-MS/MS analysis; format: ADME, organism-based; settings: in vivo; outline: as §1
[9] = Tmax in Sprague-Dawley rat plasma at 5.73 mg/kg, po administered as LKT formulation measured for 24 hrs by UPLC-MS/MS analysis; format: ADME, organism-based; outline: as §1
[10] = Cmax in Sprague-Dawley rat plasma at 5.73 mg/kg, po administered as LKT formulation measured for 24 hrs by UPLC-MS/MS analysis; format: ADME, organism-based; set-up: route oral, dose 5.73 mg/kg, time 24 hrs; outline: as §1
[11] = Dose normalized Cmax in Sprague-Dawley rat plasma at 5.73 mg/kg, po administered as LKT formulation measured for 24 hrs by UPLC-MS/MS analysis; format: ADME, organism-based; settings: in vivo; outline: as §1
[12] = Dose normalized AUC(0 to 24 hrs) in Sprague-Dawley rat plasma at 5.73 mg/kg, po administered as LKT formulation measured for 24 hrs by UPLC-MS/MS analysis; format: ADME, organism-based; settings: in vivo
[13] = molecular target: Cytochrome P450 2D6 (Homo sapiens, UniProt P10635); assay: Inhibition of CYP2D6 in human liver microsomes assessed as inhibition of dextromethorphan O-demethylation using dextromethorphan as substrate preincubated for 5 mins followed by NADPH addition by UPLC-MS/MS analysis; format: ADME
Chain of Cytochrome P450 2D6 (P10635 whole entry): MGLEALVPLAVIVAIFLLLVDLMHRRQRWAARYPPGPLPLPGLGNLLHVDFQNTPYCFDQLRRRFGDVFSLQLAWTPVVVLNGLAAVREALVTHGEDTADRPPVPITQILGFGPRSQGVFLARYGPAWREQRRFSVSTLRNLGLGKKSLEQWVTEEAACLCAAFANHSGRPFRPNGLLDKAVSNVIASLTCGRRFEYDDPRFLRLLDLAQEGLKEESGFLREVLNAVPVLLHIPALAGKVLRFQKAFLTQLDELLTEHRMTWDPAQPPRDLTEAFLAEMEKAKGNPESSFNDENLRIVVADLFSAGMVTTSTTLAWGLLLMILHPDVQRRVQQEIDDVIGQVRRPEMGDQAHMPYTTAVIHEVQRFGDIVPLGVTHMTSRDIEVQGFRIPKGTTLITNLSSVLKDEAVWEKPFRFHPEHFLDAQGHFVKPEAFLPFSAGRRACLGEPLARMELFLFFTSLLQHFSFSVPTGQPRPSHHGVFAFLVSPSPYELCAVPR

[14] = Dose normalized Cmax in rat plasma at 20 mg/kg, po administered as LKT formulation; format: ADME, organism-based; settings: in vivo
[15] = Dose normalized AUC in rat plasma at 20 mg/kg, po administered as LKT formulation; format: ADME, organism-based; settings: in vivo
[16] = rat, in vivo, po, 5.73 mg/kg, 24 h
[17] = rat, in vivo, po, 9.6 mg/kg, 24 h
[18] = Tmax in Sprague-Dawley rat plasma at 2.03 mg/kg, po administered as LKT formulation measured for 24 hrs by UPLC-MS/MS analysis; format: ADME, organism-based; outline: as §1
[19] = Cmax in Sprague-Dawley rat plasma at 2.03 mg/kg, po administered as LKT formulation measured for 24 hrs by UPLC-MS/MS analysis; format: ADME, organism-based; set-up: route oral, dose 2.03 mg/kg, time 24 hrs; outline: as §1
[20] = AUC(0 to 24 hrs) in Sprague-Dawley rat plasma at 2.03 mg/kg, po administered as LKT formulation measured for 24 hrs by UPLC-MS/MS analysis; format: ADME, organism-based; set-up: route oral, time 24 hrs, dose 2.03 mg/kg
[21] = Dose normalized Cmax in Sprague-Dawley rat plasma at 2.03 mg/kg, po administered as LKT formulation measured for 24 hrs by UPLC-MS/MS analysis; format: ADME, organism-based; settings: in vivo; outline: as §1
[22] = Dose normalized AUC(0 to 24 hrs) in Sprague-Dawley rat plasma at 2.03 mg/kg, po administered as LKT formulation measured for 24 hrs by UPLC-MS/MS analysis; format: ADME, organism-based; settings: in vivo
[23] = Tmax in Sprague-Dawley rat plasma at 2.24 mg/kg, po administered as OPMS liquid formulation measured for 24 hrs by UPLC-MS/MS analysis; format: ADME, organism-based; outline: as §1
[24] = Cmax in Sprague-Dawley rat plasma at 2.24 mg/kg, po administered as OPMS liquid formulation measured for 24 hrs by UPLC-MS/MS analysis; format: ADME, organism-based; set-up: route oral, dose 2.24 mg/kg, time 24 hrs; outline: as §1
[25] = AUC(0 to 24 hrs) in Sprague-Dawley rat plasma at 2.24 mg/kg, po administered as OPMS liquid formulation measured for 24 hrs by UPLC-MS/MS analysis; format: ADME, organism-based; set-up: route oral, time 24 hrs, dose 2.24 mg/kg
[26] = Dose normalized Cmax in Sprague-Dawley rat plasma at 2.24 mg/kg, po administered as OPMS liquid formulation measured for 24 hrs by UPLC-MS/MS analysis; format: ADME, organism-based; settings: in vivo; outline: as §1
[27] = Dose normalized AUC(0 to 24 hrs) in Sprague-Dawley rat plasma at 2.24 mg/kg, po administered as OPMS liquid formulation measured for 24 hrs by UPLC-MS/MS analysis; format: ADME, organism-based; settings: in vivo
[28] = Tmax in Sprague-Dawley rat plasma at 1.1 mg/kg, po administered as LKT formulation measured for 24 hrs by UPLC-MS/MS analysis; format: ADME, organism-based; outline: as §1
[29] = Cmax in Sprague-Dawley rat plasma at 1.1 mg/kg, po administered as LKT formulation measured for 24 hrs by UPLC-MS/MS analysis; format: ADME, organism-based; set-up: route oral, dose 1.1 mg/kg, time 24 hrs; outline: as §1
[30] = Tmax in Sprague-Dawley rat plasma at 1.77 mg/kg, po administered as OPMS liquid formulation measured for 24 hrs by UPLC-MS/MS analysis; format: ADME, organism-based; outline: as §1
[31] = Cmax in Sprague-Dawley rat plasma at 1.77 mg/kg, po administered as OPMS liquid formulation measured for 24 hrs by UPLC-MS/MS analysis; format: ADME, organism-based; set-up: route oral, time 24 hrs, dose 1.77 mg/kg; outline: as §1
[32] = Plasma concentration in Sprague-Dawley rat at 1.1 mg/kg, po administered as LKT formulation measured within 1 hrs by UPLC-MS/MS analysis; format: ADME, organism-based; outline: as §1
[33] = Plasma concentration in Sprague-Dawley rat at 1.77 mg/kg, po administered as OPMS liquid formulation measured within 1 hrs by UPLC-MS/MS analysis; format: ADME, organism-based; outline: as §1

Structure (SMILES): COC(=O)C1=CO[C@@H](C)[C@H]2CN3CC[C@]4(C(=O)Nc5ccccc54)[C@@H]3C[C@H]12
- Drug recovery [1]: > 90%
- Drug recovery [2]: > 80%

Structure (SMILES): CC[C@@H]1CN2CCc3c([nH]c4cccc(OC)c34)[C@@H]2C[C@@H]1/C(=C\OC)C(=O)OC
- AUC(0-t) at 24 h [3]: 480 ng·h/mL
- Tmax [4]: 3.1 h
- Cmax [5]: 112 ng/mL
- AUC(0-t) at 24 h [6]: 1310 ng·h/mL
- AUC/dose [7]: 136.1 kg·ng·h/mL/mg
- Cmax/dose [8]: 11.7 kg·ng/mL/mg
- Tmax [9]: 1.3 h
- Cmax [10]: 63.8 ng/mL
- Cmax/dose [11]: 11.1 kg·ng/mL/mg
- AUC/dose [12]: 83.7 kg·ng·h/mL/mg
- Ki [13]: 1.1 µM
- Cmax/dose [14]: 46.5 ng/mL
- AUC/dose [15]: 213.1 kg·ng·h/mL/mg
- Drug recovery [1]: > 90%
- Drug recovery [2]: > 80%
- Drug metabolism [16]: 3.4%
- Drug metabolism [17]: 3.1%

Structure (SMILES): CC[C@@H]1CN2CCc3c([nH]c4cccc(OC)c34)[C@H]2C[C@@H]1/C(=C\OC)C(=O)OC
- Tmax [18]: 1.8 h
- Cmax [19]: 21.1 ng/mL
- AUC(0-t) at 24 h [20]: 107 ng·h/mL
- Cmax/dose [21]: 10.4 kg·ng/mL/mg
- AUC/dose [22]: 52.9 kg·ng·h/mL/mg
- Tmax [23]: 3.2 h
- Cmax [24]: 23.8 ng/mL
- AUC(0-t) at 24 h [25]: 223 ng·h/mL
- Cmax/dose [26]: 10.8 kg·ng/mL/mg
- AUC/dose [27]: 101.2 kg·ng·h/mL/mg
- Drug recovery [1]: > 90%
- Drug recovery [2]: > 80%

Structure (SMILES): C=C[C@H]1CN2CCc3c([nH]c4cccc(OC)c34)[C@@H]2C[C@@H]1/C(=C\OC)C(=O)OC
- Tmax [28]: 0.167 h
- Cmax [29]: 5.3 ng/mL
- Tmax [30]: 5 min
- Cmax [31]: 2 ng/mL
- concentration at 1 h [32]: < 1 ng/mL
- concentration at 1 h [33]: < 1 ng/mL
- Drug recovery [1]: > 90%
- Drug recovery [2]: > 80%

Structure (SMILES): CC[C@@H]1CN2CC[C@@]3(C(=O)Nc4cccc(O)c43)[C@H]2C[C@@H]1/C(=C\OC)C(=O)OC
- Drug recovery [1]: > 90%
- Drug recovery [2]: > 80%
